Legend:
Vasopressin V2 receptor = Vasopressin V2 receptor (Sus scrofa, UniProt P32307); assay: Inhibition of LVP stimulated adenylate cyclase activity in pig kidney medullary membrane; format: functional, cell membranes
How it was run: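 LVP-stimulated adenylate cyclase in pig kidney medullary membranes. The inhibition constant K_i was derived from the competitive-inhibition equation. Values are the mean of triplicate determinations.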

Rattus norvegicus = assay: Dose required to decrease urine osmolality in rats from the hydropenic levels (~1500 mOsm/kg of H20) 300 mOsm/kg H20; format: functional
How it was run: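 Male rats were deprived of food and water overnight to give a stable hydropenic state (urine osmolality ~1500 mOsm/kg H₂O). Rats were kept in metabolism cages, four per cage, and given vehicle or one of four doses. Urine volume and osmolality were measured. ED (µg/kg) to lower Uosm to 300 mOsm/kg H₂O was averaged from one to three dose-response curves per peptide.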

[1] = molecular target: Vasopressin V2 receptor (Sus scrofa) (UniProt P32307); assay: Affinity for vasopressin V2-receptor of porcine renal medullary membrane; format: tissue-based; details: Renal medulla
How it was run: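 Porcine renal medullary membrane preparation; displacement of [³H]LVP binding. K_bind calculated from the IC50 by the competitive-inhibition relation Kb = IC50/(1 + L/K_D), with K_D taken as the dissociation constant of [³H]LVP.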

Vasopressin V2 receptor (Sus scrofa), sequence (P32307 whole entry): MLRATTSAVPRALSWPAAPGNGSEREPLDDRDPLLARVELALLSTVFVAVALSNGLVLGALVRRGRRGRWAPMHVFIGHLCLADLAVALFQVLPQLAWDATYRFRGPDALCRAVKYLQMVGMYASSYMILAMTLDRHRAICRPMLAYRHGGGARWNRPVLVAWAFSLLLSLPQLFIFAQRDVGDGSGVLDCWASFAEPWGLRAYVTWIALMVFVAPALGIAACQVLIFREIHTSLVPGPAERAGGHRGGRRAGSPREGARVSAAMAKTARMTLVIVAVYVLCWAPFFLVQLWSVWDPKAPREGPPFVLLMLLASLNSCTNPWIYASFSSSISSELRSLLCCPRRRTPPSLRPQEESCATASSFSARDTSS
Vasopressin V2 receptor, sequence (P32307 whole entry): as above

SMILES	K bind [1] [nM]	further results
CCOc1ccc(C[C@H]2NC(=O)CC3(CCCCC3)SSC[C@@H](C(=O)N[C@@H](CCCNC(=N)N)C(N)=O)NC(=O)[C@H](CCN)NC(=O)[C@H](C(C)C)NC(=O)[C@H](Cc3ccccc3)NC2=O)cc1	–	Ki (Vasopressin V2 receptor): 2.5 nM
CCOc1ccc(C[C@H]2NC(=O)CC3(CCCCC3)SSC[C@@H](C(=O)N3CCC[C@H]3C(=O)N[C@@H](CCCN=C(N)N)C(=O)NCC(N)=O)NC(=O)[C@H](CC(N)=O)NC(=O)[C@H](C(C)C)NC(=O)[C@H](Cc3ccccc3)NC2=O)cc1	–	ED300 (Rattus norvegicus): 11 µg/kg
CCOc1ccc(C[C@@H]2NC(=O)CC3(CCCCC3)SSC[C@H](C(=O)N[C@H](CCCN=C(N)N)C(N)=O)NC(=O)[C@@H](CCN)NC(=O)[C@H](C(C)C)NC(=O)[C@@H](Cc3ccccc3)NC2=O)cc1	4.4	–
CCOc1ccc(C[C@@H]2NC(=O)CC3(CCCCC3)SSC[C@H](C(=O)N3CCC[C@H]3C(=O)N[C@@H](CCCN=C(N)N)C(=O)NCC(N)=O)NC(=O)[C@@H](CC(N)=O)NC(=O)[C@H](C(C)C)NC(=O)[C@@H](Cc3ccccc3)NC2=O)cc1	12	–
CCOc1ccc(C[C@H]2NC(=O)CC3(CCCCC3)SSC[C@@H](C(=O)N3CCC[C@H]3C(=O)N[C@@H](CCCN=C(N)N)C(N)=O)NC(=O)[C@H](CC(N)=O)NC(=O)[C@H](C(C)C)NC(=O)[C@H](Cc3ccccc3)NC2=O)cc1	–	ED300 (Rattus norvegicus): 9 µg/kg
CCOc1ccc(C[C@@H]2NC(=O)CC3(CCCCC3)SSC[C@H](C(=O)N[C@@H](CCCCN)C(N)=O)NC(=O)[C@@H](CCN)NC(=O)[C@H](C(C)C)NC(=O)[C@@H](Cc3ccccc3)NC2=O)cc1	26	–
CCOc1ccc(C[C@@H]2NC(=O)CC3(CCCCC3)SSC[C@H](C(=O)N3CCC[C@H]3C(=O)N[C@@H](CCCN=C(N)N)C(N)=O)NC(=O)[C@@H](CC(N)=O)NC(=O)[C@H](C(C)C)NC(=O)[C@@H](Cc3ccccc3)NC2=O)cc1	12	–
